# Assay results pooled from the literature.
# Lines come from different studies, so protocols differ.
# Target: Serine/threonine-protein kinase SIK2 (SIK2, Homo sapiens, UniProt Q9H0K1)
SMILES,test,conditions,remaining binding
CNCc1ccccc1-c1csc([C@H](C)Nc2nc(C)nc3cc(OC)c(OC)cc23)c1,"cell-free assay, competition with immobilised ligand",1 µM,100%
C=CC(=O)N1CCC(C(=O)NCC(=O)N2CCN(c3nc(-c4cnc(N)nc4C(F)F)nc(N4CCOCC4)n3)CC2)CC1,"binding, competition with immobilised ligand",1 µM,96%
CCC(=N\O)/C(C)=C/c1ccc(F)cc1,"cell-free assay, competition with immobilised ligand",1 µM,100%
CN(C)c1ncc(F)c(-c2cnn3ncccc23)n1,binding,1 µM,100%
O=C(NCCCN1CCOCC1)c1ccc(Nc2nccc(-c3cc4ccccc4s3)n2)cc1,"binding, competition with immobilised ligand",1 µM,51%
c1cnn2ncc(-c3ccnc(N4CCC45COC5)n3)c2c1,binding,1 µM,96%
c1ccc(N2CCN(Cc3nc4ccccc4[nH]3)CC2)nc1,"binding, competition with immobilised ligand",1 µM,100%
Nc1ncc2c(n1)-c1c([nH]c3ccc(C#CC4CC4)cc13)CCCC2,"binding, competition with immobilised ligand",1 µM,81%
N#Cc1ccc(Nc2ccc3[nH]c(=O)[nH]c3c2)c(Cl)c1,"cell-free assay, competition with immobilised ligand",1 µM,100%
c1cncc(-c2cccc(Nc3nccc(NC4CCCCC4)n3)c2)c1,"binding, competition with immobilised ligand",10 µM,73%
COc1cnc(Nc2cccc(S(N)(=O)=O)c2)nc1N1CCN(c2ccccc2)C(=O)C1,"binding, competition with immobilised ligand",1 µM,92%
CN(C)c1nccc(-c2cnn3ncccc23)n1,binding,1 µM,100%
C[C@@H](c1ccc(-n2cnc3c(N)ncnc32)cc1)N1CCc2nn(C)c(Cc3ccccc3)c2C1=O,"binding, competition with immobilised ligand",0.1 µM,73%
O=C(NCC1CCOCC1)c1n[nH]cc1NC(=O)c1c(F)cccc1F,"binding, competition with immobilised ligand",1 µM,83%
N[C@@H]1CCN(c2nccc(-c3cnn4ncccc34)n2)C1,binding,1 µM,100%
CNC(=O)[C@@H]1CC[C@@H](n2c(-c3ccc4cnccc4c3)nc3ccc(C(=O)NCc4cccc(C(N)=O)c4)cc32)C1,"binding, competition with immobilised ligand",1 µM,97%
CC1CCCN1c1nccc(-c2cnn3ncccc23)n1 (stereo not shown),binding,1 µM,90%
COc1ccc2c(c1)O[C@@H](c1ccc(OC)c(OC)c1)C[C@H]2NC(=O)C1(c2ccc3c(c2)OC(F)(F)O3)CC1,"cell-free assay, competition with immobilised ligand",1 µM,95%
O=C(NCCCN1CCOCC1)c1ccc(Nc2ncc(Cl)c(-c3ccc(Cl)s3)n2)cc1,"binding, competition with immobilised ligand",1 µM,37%
COCCOc1nc(-c2ccc(Cl)nc2)nc2c1CN(C(=O)c1ncn3ccccc13)CC2,"cell-free assay, competition with immobilised ligand",0.1 µM,100%
O=C(c1ccc(Nc2nccc(-c3cc4ccccc4s3)n2)cc1)N1CCC(N2CCCC2)CC1,"binding, competition with immobilised ligand",1 µM,45%
C[C@H]1CCN(c2nccc(-c3cnn4ncccc34)n2)C1,binding,1 µM,100%
